ChEMBL document CHEMBL1150564, “Isoterchebulin and 4,6-O-isoterchebuloyl-D-glucose, novel hydrolyzable tannins from Terminalia macroptera” (J Nat Prod, 2001)
Converted amounts (≈) assume the structure as drawn. The source made the active and inactive calls. The rule behind the calls is not given here.

What was measured:
Bacillus subtilis = assay: Antibacterial activity against Bacillus subtilis by microdilution assay; assay type: functional
Procedure, shortened: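 Broth microdilution against B. subtilis, samples serially twofold diluted from a 1024 µg/mL start, two replicates per concentration. MIC recorded. Cefotaxim served as positive control. Afterwards, bacteria treated at the MIC were replated on drug-free HNB agar to tell bacteriostatic from bactericidal action.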

Pseudomonas fluorescens = assay: Antibacterial activity against Pseudomonas fluorescens at 1024 ug/ml; assay type: functional, organism-based
Procedure, shortened: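 Broth microdilution against P. fluorescens, samples serially twofold diluted from a top concentration of 1024 µg/mL, two replicates per concentration. Cefotaxim served as positive control.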

5637 = assay: Cytotoxicity against human 5637 cells; assay type: functional; settings: read-out: LC50 (the source's name)
[1] = Toxicity against Oreochromis mossambicus assessed as mortality at 50 ug/ml; assay type: organism-based; settings: in vivo, read-out: Activity
Procedure, shortened: (§1)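 Tilapia (Oreochromis mossambicus) exposed to the compound in water at 50 or 75 µg/mL. Read-out is percent fish mortality.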

Caenorhabditis elegans = assay: Nematicidal activity against Caenorhabditis elegans at 100 ug/ml; assay type: functional, organism-based
Procedure, shortened: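 Caenorhabditis elegans exposed to compound at 50 and 100 µg/mL (n = 60, two replicates per concentration). Scored by increase in worm number and worm movement, graded on a + scale. Pyrantel embonate at 50 µg/mL served as positive control.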

[2] = Toxicity against Oreochromis mossambicus assessed as mortality at 75 ug/ml; assay type: organism-based; settings: in vivo, read-out: Activity; procedure, shortened: as §1
Biomphalaria glabrata = assay: Molluscicidal activity against Biomphalaria glabrata; assay type: functional

Row | MIC (Bacillus subtilis) [µg/mL] | Structure (SMILES) | Activity (Pseudomonas fluorescens) | also measured
1 | 8 (≈ 10.2 µM) | [H][C@@]12COC(=O)c3cc(O)c(O)c(O)c3Oc3c(O)cc4c(=O)oc5c(O)c(O)c(c6c(=O)oc3c4c56)-c3c(cc(O)c(O)c3O)C(=O)O[C@@]1([H])[C@H](O)[C@@H](O)C(O)O2 (stereo partly drawn) |  | 
2 |  | O=C1O[C@H]2[C@H](O)[C@@H](CO)OC(O)[C@@H]2OC(=O)c2cc(O)c(O)c(O)c2-c2c1cc(O)c(O)c2O (stereo partly drawn) | inactive | Activity (Bacillus subtilis): inactive; CC50 5637: 84.7 µM
3 | 8 (≈ 8.56 µM) | O=C(O[C@H]1C(O)O[C@@H]2COC(=O)c3cc(O)c(O)c(O)c3-c3c(O)c(O)c4oc(=O)c5c(c(O)c(O)c6oc(=O)c3c4c65)-c3c(cc(O)c(O)c3O)C(=O)O[C@H]2[C@@H]1O)c1cc(O)c(O)c(O)c1 (stereo partly drawn) | inactive | 
4 |  | O=C1OC[C@H]2OC(O)[C@H](O)[C@@H](O)[C@@H]2OC(=O)c2cc(O)c(O)c(O)c2-c2c(O)c(O)c3oc(=O)c4cc(O)c(c5oc(=O)c2c3c54)Oc2c1cc(O)c(O)c2O (stereo partly drawn) | inactive | 
5 | 2 (≈ 4.39 µM) | CO/N=C(\C(=O)N[C@@H]1C(=O)N2C(C(=O)O)=C(COC(C)=O)CS[C@H]12)c1csc(N)n1 [CEFOTAXIME] |  | 
6 | 32 (≈ 29.5 µM) | O=C1O[C@@H]2[C@@H](OC(=O)c3cc(O)c(O)c(O)c3-c3c1cc(O)c(O)c3O)[C@H](O)O[C@@H]1COC(=O)c3cc(O)c(O)c(O)c3-c3c(O)c(O)c4oc(=O)c5c(c(O)c(O)c6oc(=O)c3c4c65)-c3c(cc(O)c(O)c3O)C(=O)O[C@@H]21 [PUNICALAGIN] | inactive | 
7 | 64 (≈ 58.9 µM) | O=C(OC[C@H]1OC(O)[C@@H]2OC(=O)c3cc(O)c(O)c(O)c3-c3c(cc(O)c(O)c3O)C(=O)O[C@H]2[C@@H]1OC(=O)c1cc(O)c(O)c(O)c1-c1c(O)c(O)c2oc(=O)c3cc(O)c(O)c4oc(=O)c1c2c43)c1cc(O)c(O)c(O)c1 (stereo partly drawn) [TERFLAVIN A] | inactive | 
8 | 64 (≈ 81.6 µM) | O=C(OC[C@H]1OC(O)[C@H](O)[C@@H](O)[C@@H]1OC(=O)c1cc(O)c(O)c(O)c1-c1c(O)c(O)c2oc(=O)c3cc(O)c(O)c4oc(=O)c1c2c43)c1cc(O)c(O)c(O)c1 (stereo partly drawn) [TERFLAVIN B] | inactive | 

Row | Structure (SMILES) | MIC (Bacillus subtilis) [µg/mL] | Activity (Pseudomonas fluorescens) | also measured
9 | [H][C@@]12OC(=O)c3cc(O)c(O)c(O)c3-c3c(O)c(O)c4oc(=O)c5cc(O)c(c6oc(=O)c3c4c65)Oc3c(cc(O)c(O)c3O)C(=O)OC[C@@]1([H])OC(O)[C@]1([H])OC(=O)c3cc(O)c(O)c(O)c3-c3c(cc(O)c(O)c3O)C(=O)O[C@@]21[H] (stereo partly drawn) [ISOTERCHEBULIN] | 8 (≈ 7.38 µM) | inactive | mortality at 50 ug/ml [1]: 10%; Activity (Caenorhabditis elegans): Active; mortality at 75 ug/ml [2]: 10%; LC100 (Biomphalaria glabrata): 60 µg/mL
10 | O=C1O[C@H]([C@@H]2OC(=O)c3cc(O)c(O)c(O)c3-c3c(O)c(O)c4oc(=O)c5c(c(O)c(O)c6oc(=O)c3c4c65)-c3c(cc(O)c(O)c3O)C(=O)OC[C@H]2O)[C@@H]2OC(=O)c3c(c(O)c(O)c(O)c3[C@H]2O)-c2c1cc(O)c(O)c2O [PUNICACORTEIN C] | 16 (≈ 14.8 µM) | inactive | CC50 5637: 41.4 µM
